Activity calls are given as the source filed them. The rule behind the calls is not given here.
Molecular target: Serine/threonine-protein kinase PLK1 (Homo sapiens, UniProt P53350)
Assay: Inhibition of Plk1 immunoprecipitated from human HeLa cells using casein substrate after 12 to 26 hrs by autoradiography
Assay type: cell-based
Details: not given
In short: (§1)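 HeLa cells were synchronized and incubated with compound. Plk1, Plk2 or Plk3 was then immunoprecipitated from the cells and assayed for kinase activity with casein as substrate. Activity was read by autoradiography.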

Serine/threonine-protein kinase PLK1, sequence (P53350 whole entry): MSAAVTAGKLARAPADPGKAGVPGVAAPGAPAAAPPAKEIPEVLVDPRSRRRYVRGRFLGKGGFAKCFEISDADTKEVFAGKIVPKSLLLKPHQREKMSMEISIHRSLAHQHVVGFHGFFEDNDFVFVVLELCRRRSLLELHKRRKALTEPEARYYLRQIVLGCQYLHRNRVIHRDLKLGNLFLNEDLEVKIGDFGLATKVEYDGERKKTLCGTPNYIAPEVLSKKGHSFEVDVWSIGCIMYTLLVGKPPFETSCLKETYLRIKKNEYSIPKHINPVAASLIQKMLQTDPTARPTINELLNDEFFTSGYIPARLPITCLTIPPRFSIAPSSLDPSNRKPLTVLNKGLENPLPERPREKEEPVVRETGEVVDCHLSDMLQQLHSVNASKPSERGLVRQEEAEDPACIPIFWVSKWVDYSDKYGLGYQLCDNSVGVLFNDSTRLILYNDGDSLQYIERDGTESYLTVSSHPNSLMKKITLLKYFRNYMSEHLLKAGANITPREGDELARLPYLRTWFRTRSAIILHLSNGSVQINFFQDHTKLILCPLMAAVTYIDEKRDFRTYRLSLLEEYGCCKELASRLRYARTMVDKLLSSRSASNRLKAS

Row | IC50 [µM] | SMILES
1 | 0.003 | COc1cc(CNCc2ccncc2)ccc1OCc1ccc(Cl)cc1

Molecular target: Serine/threonine-protein kinase PLK2 (Homo sapiens, UniProt Q9NYY3)
Assay: Inhibition of Plk2 immunoprecipitated from human HeLa cells using casein substrate after 12 to 26 hrs by autoradiography
Assay type: cell-based
Details: not given
In short: as §1

Serine/threonine-protein kinase PLK2, sequence (Q9NYY3 whole entry): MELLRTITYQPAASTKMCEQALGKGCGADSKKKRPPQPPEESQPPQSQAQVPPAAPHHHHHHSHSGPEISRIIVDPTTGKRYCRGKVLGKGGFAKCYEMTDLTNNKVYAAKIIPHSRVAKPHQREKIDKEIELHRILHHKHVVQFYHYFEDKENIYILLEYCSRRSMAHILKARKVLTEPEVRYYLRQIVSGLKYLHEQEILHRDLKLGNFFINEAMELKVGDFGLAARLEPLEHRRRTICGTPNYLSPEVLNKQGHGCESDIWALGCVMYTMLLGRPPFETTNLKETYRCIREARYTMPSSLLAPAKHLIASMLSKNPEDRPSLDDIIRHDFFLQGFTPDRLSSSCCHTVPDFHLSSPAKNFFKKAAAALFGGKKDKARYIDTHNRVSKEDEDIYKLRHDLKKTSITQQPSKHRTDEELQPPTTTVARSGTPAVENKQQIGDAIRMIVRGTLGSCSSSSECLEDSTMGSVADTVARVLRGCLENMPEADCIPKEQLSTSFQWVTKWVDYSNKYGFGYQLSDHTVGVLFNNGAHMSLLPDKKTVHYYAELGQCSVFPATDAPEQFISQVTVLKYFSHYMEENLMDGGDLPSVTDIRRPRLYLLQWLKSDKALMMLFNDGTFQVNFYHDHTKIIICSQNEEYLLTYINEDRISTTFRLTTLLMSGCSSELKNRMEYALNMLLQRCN

Row | IC50 [µM] | SMILES
2 | > 10 | COc1cc(CNCc2ccncc2)ccc1OCc1ccc(Cl)cc1

Tested on: HeLa
Assay: Induction of apoptosis in human HeLa cells assessed as increase in PARP cleavage at 33 uM after 48 hrs by Western blot analysis
Assay type: functional, cell-based
Details: not given
In short: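 HeLa cells were harvested 48 h after compound incubation, with untreated medium controls. Western blotting against Parp detected both full-length protein and its apoptotic cleavage product.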

Row | SMILES | Activity
3 | COc1cc(CNCc2ccncc2)ccc1OCc1ccc(Cl)cc1 | Active

Tested on: HeLa
Assay: Induction of apoptosis in human HeLa cells assessed as caspase-3/7 activation after 48 hrs […]
Assay type: functional, cell-based
Details: not given
In short: (§2)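 Caspase 3/7 activation in HeLa cells was read 48 h after treatment by luminescence and reported as relative RLU versus medium-only controls. n = 3, mean SD.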

Row | SMILES | Activity
4 | COc1cc(CNCc2ccncc2)ccc1OCc1ccc(Cl)cc1 | Dose-dependent effect

Molecular target: Serine/threonine-protein kinase PLK3 (Homo sapiens, UniProt Q9H4B4)
Assay: Inhibition of Plk3 immunoprecipitated from human HeLa cells using casein substrate after 12 to 26 hrs by autoradiography
Assay type: cell-based
Details: not given
In short: as §1

Serine/threonine-protein kinase PLK3, sequence (Q9H4B4 whole entry): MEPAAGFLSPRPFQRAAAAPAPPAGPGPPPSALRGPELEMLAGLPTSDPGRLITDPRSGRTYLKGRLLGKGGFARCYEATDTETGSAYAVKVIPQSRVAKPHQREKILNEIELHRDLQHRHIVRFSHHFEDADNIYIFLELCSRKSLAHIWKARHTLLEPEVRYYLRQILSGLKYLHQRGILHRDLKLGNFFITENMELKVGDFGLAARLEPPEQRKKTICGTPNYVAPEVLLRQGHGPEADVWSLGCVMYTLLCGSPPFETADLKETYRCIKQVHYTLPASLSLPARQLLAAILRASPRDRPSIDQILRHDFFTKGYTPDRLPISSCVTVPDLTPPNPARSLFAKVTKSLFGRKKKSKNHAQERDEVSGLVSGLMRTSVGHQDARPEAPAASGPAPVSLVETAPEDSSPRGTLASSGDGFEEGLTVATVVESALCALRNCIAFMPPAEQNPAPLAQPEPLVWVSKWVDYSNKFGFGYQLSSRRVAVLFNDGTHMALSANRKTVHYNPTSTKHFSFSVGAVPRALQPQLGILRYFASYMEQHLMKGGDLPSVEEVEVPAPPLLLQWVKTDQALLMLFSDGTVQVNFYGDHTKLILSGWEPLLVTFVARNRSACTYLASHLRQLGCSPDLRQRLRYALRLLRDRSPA

Row | IC50 [µM] | SMILES
5 | > 10 | COc1cc(CNCc2ccncc2)ccc1OCc1ccc(Cl)cc1

Tested on: HeLa
Assay: Induction of apoptosis in human HeLa cells assessed as caspase-3/7 activation at 1 nM to 66 uM by […]
Assay type: functional, cell-based
Details: TDE = time-dependent effect
In short: as §2

Row | SMILES | Activity
6 | COc1cc(CNCc2ccncc2)ccc1OCc1ccc(Cl)cc1 | tde

Tested on: HeLa
Assay: Antiproliferative activity against human HeLa cells assessed as growth inhibition after 24 to 72 hrs
Assay type: functional, cell-based
Details: Homo sapiens, HeLa; read-out: EC50
In short: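 HeLa cells were exposed to compound for 24–72 h, with medium-only cells as control. Surviving cells are expressed as a percentage of control cell number at 72 h. n = 3.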

Row | SMILES | EC50 [µM]
7 | COc1cc(CNCc2ccncc2)ccc1OCc1cnc(Cl)c(Cl)c1 | 0.22
8 | COc1cc(CNCc2ccncc2)ccc1OCc1ccc([N+](=O)[O-])cc1 | 0.44
9 | Clc1ccc(COc2ccc(CNCc3ccncc3)cc2)cc1 | 4
10 | COc1cc(OCc2ccc(Cl)nc2)ccc1CNCc1ccncc1 | 3.3
11 | COc1cc(CNCCSc2nnnn2C)ccc1OCc1ccc(Cl)nc1 | 86
12 | CCOc1cc(CNCc2ccncc2)ccc1OCc1ccc(Cl)cc1 | 2.5
13 | COc1ccc(CCNCc2ccc(OCC(=O)N3CCCCC3)c(OC)c2)cc1OC | 87
14 | COc1ccc(CCNCc2ccc(OCC(=O)N3CCOCC3)c(OC)c2)cc1OC | 85
15 | COc1cc(CNCCCN2CCOCC2)ccc1OCc1ccc(Cl)nc1 | > 100
16 | COc1cc(OCc2cnc(Cl)c(Cl)c2)ccc1CNCc1ccncc1 | 0.4
17 | COc1ccc(CCNCc2ccc(OCc3cccs3)c(OC)c2)cc1OC | 18
18 | COc1cc(CNCCCN(C)C)ccc1OCc1ccc(Cl)nc1 | 5
19 | COc1cc(CNCc2ccccn2)ccc1OCc1c(Cl)cccc1Cl | 6.1
20 | COc1cc(CNCc2ccccn2)ccc1OCc1ccc(Cl)c(Cl)c1 | 13
21 | COc1cc(CNCc2ccncc2)ccc1OCc1ccc(Cl)c(Cl)c1 | 4
22 | COc1cc(CNCc2ccncc2)ccc1OCc1ccc(F)cc1 | 6.4

Row | SMILES | EC50 [µM]
23 | COc1cc(CNc2nc[nH]n2)ccc1OCc1ccc(Cl)nc1 | 69
24 | COc1cc(CNCc2ccncc2)ccc1OCc1cccc(F)c1 | 4.8
25 | COc1cc(CNCc2ccncc2)ccc1OCc1ccc(C)cc1 | 5
26 | COc1cc(OCc2ccc(Cl)cc2)ccc1CNCc1ccncc1 | 0.44
27 | COc1cc(CNCc2ccncc2)ccc1OCc1ccc(C(F)(F)F)cc1 | 2.4
28 | COc1cc(CNCCNc2ccnc3cc(Cl)ccc23)ccc1OCc1ccc(Cl)nc1 | 2.7
29 | COc1cc(CNCc2ccccn2)ccc1OCc1ccccc1Cl | 22
30 | COc1ccc(CCNCc2ccc(OCc3ccc(Cl)nc3)c(OC)c2)cc1OC | 18
31 | COc1ccc(COc2ccc(CNCc3ccncc3)cc2OC)cc1 | 5
32 | COc1cc(CNCCNC(=O)c2cnon2)ccc1OCc1ccc(Cl)nc1 | 24
33 | COc1cc(CNCc2ccncc2)ccc1OCc1ccccc1F | 5.1
34 | COc1ccc(CCNCc2ccc(OCC(=O)NC(C)(C)C)c(OC)c2)cc1OC | > 100
35 | COc1cc(CNCc2ccncc2)ccc1OCc1ccc(Cl)cc1 | 0.89
36 | COc1cc(CNCc2ccncc2)ccc1OCc1ccc(Cl)cc1Cl | 3.9
37 | COc1cc(CNCC2CCCO2)ccc1OCc1ccc(Cl)nc1 (centres undefined) | 66

The next lines start with the values.

Row | EC50 [µM] | SMILES
38 | 61 | COc1cc(CNCCc2ccccc2)ccc1OCc1ccc(Cl)nc1
39 | 96 | COc1cc(CNCc2cccs2)ccc1OCc1ccc(Cl)nc1
40 | 55 | COc1cc(CNCCc2ccncc2)ccc1OCc1ccc(Cl)nc1
41 | 0.4 | COc1cc(CNCc2ccncc2)ccc1OCc1ccc(Cl)nc1
42 | 18 | COc1cc(CNCCc2ccccc2F)ccc1OCc1ccc(Cl)nc1
43 | 97 | COCCNCc1ccc(OCc2ccc(Cl)nc2)c(OC)c1
44 | 12 | COc1cc(CNCCc2ccc(S(N)(=O)=O)cc2)ccc1OCc1ccc(Cl)nc1
45 | 5 | COc1cc(CNCc2cccnc2)ccc1OCc1ccc(Cl)nc1
46 | 16 | COc1cc(CNCCc2ccc(F)cc2)ccc1OCc1ccc(Cl)nc1
47 | 18 | COc1cc(CNCc2ccccn2)ccc1OCc1cccc(Cl)c1
48 | 90 | COc1cc(CNCc2ccccc2)ccc1OCc1ccc(Cl)nc1
49 | 8 | COc1cc(CNCCc2c[nH]c3ccccc23)ccc1OCc1ccc(Cl)nc1
50 | 71 | COc1cc(CNCc2ccc3c(c2)OCO3)ccc1OCc1ccc(Cl)nc1
51 | 60 | COc1cc(CNCC(=O)c2ccccc2)ccc1OCc1ccc(Cl)nc1

Same assay, conditions: hela

Row | EC50 | SMILES
52 | ND(Insoluble) | COc1cc(CNC2CCCCC2)ccc1OCc1ccc(Cl)nc1
53 | ND(Insoluble) | COc1cc(CNCc2ccc(C(=O)O)cc2)ccc1OCc1ccc(Cl)nc1
54 | ND(Insoluble) | COc1ccc(CCNCc2ccc(OCc3ccc(Cl)nc3)c(OC)c2)cc1

— ChEMBL document CHEMBL3352624, “Vanillin-derived antiproliferative compounds influence Plk1 activity” (Bioorg Med Chem Lett, 2014)
